Reference: ChEMBL document CHEMBL4425120, “N1-Azinylsulfonyl-1H-indoles: 5-HT6 Receptor Antagonists with Procognitive and Antidepressant-Like Properties” (ACS Med Chem Lett, 2016)
Calls of active or inactive are those of the source. The calls are words filed in the database; no cut-off is given here.

Key:
[1] = target: T1, D(3) dopamine receptor (Homo sapiens, UniProt P35462); test: Displacement of [3H]-methyl-spiperone from human recombinant dopamine D3 receptor expressed in CHO cells after 60 mins by scintillation counting; assay type: cell-based
[2] = test system: Rattus norvegicus; test: Antidepressant activity in Sprague-Dawley rat assessed as reduction in immobility time at 0.3 mg/kg, ip adminstered 60 mins prior to testing measured for 5 mins by forced swimming test; assay type: functional, organism-based
Summary of the method: (§1)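 Modified forced swim test in rats with i.p. dosing. Immobility time and climbing time were scored. Data are mean ± SEM, n = 7–8 animals per group, compared against the vehicle-treated group.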

[3] = Mutagenicity in Salmonella typhimurium TA98 at 0.2 to 16 ug/ml after 48 hrs by Ames test; assay type: toxicity; conditions: salmonella enterica subsp. enterica serovar typhimurium
[4] = target: D(2) dopamine receptor (Homo sapiens, UniProt P14416); test: Displacement of [3H]-Raclopride from human D2L receptor expressed in HEK293 cells by microbeta liquid scintillation counting; assay type: cell-based
Summary of the method: (§2)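 Ki values reported as the mean of two independent radioligand binding experiments.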

[5] = target: Cytochrome P450 1A2 (Homo sapiens, UniProt P05177); test: Inhibition of human CYP1A2 expressed in supersomes assessed as caffeine 3-N-demethylation after 15 mins by HPLC analysis; assay type: ADME
[6] = target: 5-hydroxytryptamine receptor 7 (Homo sapiens, UniProt P34969); test: Displacement of [3H]-5-CT from human 5-HT7B receptor expressed in HEK293 cells by microbeta liquid scintillation counting; assay type: cell-based; summary of the method: as §2
[7] = test system: Rattus norvegicus; test: Cognitive enhancing effect in ip dosed Sprague-Dawley rat assessed as reversal of PCP induced memory deficit administered 1 hour and 15 mins before familiarization phase by novel object recognition test; assay type: functional; conditions: for minimal effective dose: read-out: MED
Summary of the method: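 Memory deficit induced with PCP in rats. Test and reference agents were given i.p., and the reversal of the deficit in novel-object recognition was scored. Data are mean ± SEM, n = 7–12 animals per group, compared against the vehicle and PCP groups.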

[8] = target: 5-hydroxytryptamine receptor 2C (Homo sapiens) (UniProt P28335); test: Displacement of [3H]mesulergine from human recombinant 5-HT2C receptor expressed in HEK293 cells after 120 mins by scintillation counting; assay type: cell-based
[9] = target: 5-hydroxytryptamine receptor 2B (Homo sapiens) (UniProt P41595); test: Agonist activity at human recombinant 5-HT2B receptor expressed in HEK-293 cells assessed as IP1 accumulation at 1 uM after 30 mins by HTRF assay; assay type: functional, cell-based
[10] = target: Muscarinic acetylcholine receptor M1 (Homo sapiens) (UniProt P11229); test: Displacement of [3H]pirenzepine from human recombinant muscarinic M1 receptor expressed in CHO cells after 60 mins by scintillation counting; assay type: cell-based
[11] = Intrinsic clearance in rat liver microsomes at 20 uM after 15 mins in presence of NADPH-regenerating system by UPLC/MS analysis; assay type: ADME, Microsome; conditions: read-out: CLH
[12] = organism: Homo sapiens; test: Selectivity ratio of Ki for human 5-HT7B receptor expressed in HEK293 cells to Ki for human 5-HT6 receptor expressed in HEK293 cells; assay type: cell-based
[13] = Solubility of the compound at pH 7.4; assay type: physicochemical; conditions: buffer
[14] = Solubility of the compound at pH 2; assay type: physicochemical; conditions: buffer
[15] = Drug uptake in Wistar rat brain at 3 mg/kg, ip after 30 mins by LC-MS/MS analysis; assay type: ADME, organism-based; conditions: read-out: Drug uptake
Summary of the method: (§3)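 Male Wistar rats received a single 3 mg/kg i.p. dose. Brain and plasma drug levels were measured at 15, 30 and 90 min after dosing. Brain level is expressed as ng/g tissue, alongside the brain-to-plasma concentration ratio.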

[16] = Mutagenicity in Salmonella typhimurium TA100 at 0.2 to 16 ug/ml after 48 hrs by Ames test; assay type: toxicity; conditions: salmonella enterica subsp. enterica serovar typhimurium
[17] = target: Alpha-2C adrenergic receptor (Homo sapiens) (UniProt P18825); test: Displacement of [3H]RX 821002 from human recombinant adrenergic alpha 2C receptor expressed in CHO cells after 60 mins by scintillation counting; assay type: cell-based
[18] = Ratio of drug level in Wistar rat brain to plasma at 3 mg/kg, ip after 15 to 90 mins by LC-MS/MS analysis; assay type: ADME, organism-based; conditions: read-out: BPR; summary of the method: as §3
[19] = target: Histamine H1 receptor (Homo sapiens) (UniProt P35367); test: Displacement of [3H]pyrilamine from human recombinant histamine H1 receptor expressed in HEK293 cells after 60 mins by scintillation counting.; assay type: cell-based
[20] = target: T2, 5-hydroxytryptamine receptor 6 (Homo sapiens, UniProt P50406); test: Displacement of [3H]-LSD from human 5-HT6 receptor expressed in HEK293 cells by microbeta liquid scintillation counting; assay type: cell-based; summary of the method: as §2
[21] = Toxicity in Sprague-Dawley rat assessed as effect on locomotory activity at 0.1 to 1 mg/kg, ip measured for 5 mins by open field test; assay type: organism-based; conditions: in vivo
[22] = target: T1, D(3) dopamine receptor; test: Antagonist activity at human recombinant dopamine D3 receptor expressed in CHO cells assessed as inhibition of dopamine-induced cAMP accumulation after 30 mins by HTRF assay; assay type: functional, cell-based
[23] = target: Cytochrome P450 2C9 (Homo sapiens, UniProt P11712); test: Inhibition of human CYP2C9 expressed in supersomes assessed as diclofenac 4'-hydroxylation after 15 mins by HPLC analysis; assay type: ADME
[24] = Mutagenicity in Salmonella typhimurium TA1535 at 0.2 to 16 ug/ml after 48 hrs by Ames test; assay type: toxicity; conditions: salmonella enterica subsp. enterica serovar typhimurium
[25] = target: T2, 5-hydroxytryptamine receptor 6; test: Antagonist activity at human recombinant 5-HT6 receptor expressed in CHO cells assessed as inhibition of serotonin-induced intracellular cAMP accumulation after 30 mins by HTRF assay; assay type: functional, cell-based
[26] = target: Cytochrome P450 3A4 (Homo sapiens, UniProt P08684); test: Inhibition of human CYP3A4 expressed in supersomes assessed as testosterone 6beta-hydroxylation after 15 mins by HPLC analysis; assay type: ADME
[27] = organism: Homo sapiens; test: Selectivity ratio of Ki for human D2L receptor expressed in HEK293 cells to Ki for human 5-HT6 receptor expressed in HEK293 cells; assay type: cell-based
[28] = Mutagenicity in Salmonella typhimurium TA1537 at 0.2 to 16 ug/ml after 48 hrs by Ames test; assay type: toxicity; conditions: salmonella enterica subsp. enterica serovar typhimurium
[29] = target: Sodium-dependent serotonin transporter (Homo sapiens) (UniProt P31645); test: Displacement of [3H]imipramine from human recombinant SERT expressed in CHO cells after 60 mins by scintillation counting; assay type: cell-based
[30] = target: Voltage-gated inwardly rectifying potassium channel KCNH2 (Homo sapiens, UniProt Q12809); test: Displacement of [3H]Dofetilide from human recombinant ERG expressed in HEK293 cells at 10 to 50 uM after 60 mins by scintillation counting; assay type: cell-based; conditions: hek293, 1 h
[31] = test system: Rattus norvegicus; test: Antidepressant activity in Sprague-Dawley rat assessed as increase in climbing time at 0.3 mg/kg, ip adminstered 60 mins prior to testing measured for 5 mins by forced swimming test; assay type: functional, organism-based; summary of the method: as §1
[32] = target: 5-hydroxytryptamine receptor 2A (Homo sapiens, UniProt P28223); test: Displacement of [3H]-Ketanserin from human 5-HT2A receptor expressed in HEK293 cells by microbeta liquid scintillation counting; assay type: cell-based; summary of the method: as §2
Chain of 5-hydroxytryptamine receptor 2A (P28223 whole entry): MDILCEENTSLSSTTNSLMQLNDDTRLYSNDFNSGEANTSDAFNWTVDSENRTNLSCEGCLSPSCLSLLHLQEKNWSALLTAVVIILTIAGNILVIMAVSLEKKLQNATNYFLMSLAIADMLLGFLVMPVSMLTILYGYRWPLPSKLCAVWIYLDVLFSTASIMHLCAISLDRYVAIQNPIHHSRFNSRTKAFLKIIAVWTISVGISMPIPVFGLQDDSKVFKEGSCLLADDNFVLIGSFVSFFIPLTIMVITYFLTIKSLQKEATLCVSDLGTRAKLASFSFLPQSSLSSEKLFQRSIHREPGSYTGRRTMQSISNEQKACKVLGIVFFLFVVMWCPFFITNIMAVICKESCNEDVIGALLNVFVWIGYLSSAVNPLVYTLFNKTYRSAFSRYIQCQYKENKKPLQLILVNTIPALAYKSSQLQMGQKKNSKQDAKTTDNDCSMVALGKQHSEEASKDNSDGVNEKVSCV

T2 sequence (P50406 whole entry): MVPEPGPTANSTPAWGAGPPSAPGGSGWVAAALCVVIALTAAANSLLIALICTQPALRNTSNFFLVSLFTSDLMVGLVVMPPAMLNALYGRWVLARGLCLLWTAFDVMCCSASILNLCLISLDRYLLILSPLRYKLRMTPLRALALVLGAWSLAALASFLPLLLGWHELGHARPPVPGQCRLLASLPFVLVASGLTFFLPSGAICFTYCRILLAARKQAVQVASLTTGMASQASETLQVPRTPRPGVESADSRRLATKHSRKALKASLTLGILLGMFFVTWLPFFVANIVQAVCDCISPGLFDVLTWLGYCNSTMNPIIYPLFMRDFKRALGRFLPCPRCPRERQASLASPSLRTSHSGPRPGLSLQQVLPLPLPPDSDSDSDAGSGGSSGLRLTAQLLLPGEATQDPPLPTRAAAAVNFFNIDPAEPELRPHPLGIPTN
T1 sequence (P35462 whole entry): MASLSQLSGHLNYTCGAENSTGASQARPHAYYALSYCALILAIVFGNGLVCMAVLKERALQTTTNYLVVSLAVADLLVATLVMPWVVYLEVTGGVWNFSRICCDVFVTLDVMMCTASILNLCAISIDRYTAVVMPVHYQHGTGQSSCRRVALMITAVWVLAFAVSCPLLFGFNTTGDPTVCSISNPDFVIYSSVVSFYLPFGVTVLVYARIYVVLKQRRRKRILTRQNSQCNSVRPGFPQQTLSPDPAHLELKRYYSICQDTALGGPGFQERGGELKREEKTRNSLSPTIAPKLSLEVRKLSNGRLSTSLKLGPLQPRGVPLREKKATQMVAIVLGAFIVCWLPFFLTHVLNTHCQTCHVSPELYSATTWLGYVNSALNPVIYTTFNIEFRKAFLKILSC
Chain of D(2) dopamine receptor (P14416 whole entry): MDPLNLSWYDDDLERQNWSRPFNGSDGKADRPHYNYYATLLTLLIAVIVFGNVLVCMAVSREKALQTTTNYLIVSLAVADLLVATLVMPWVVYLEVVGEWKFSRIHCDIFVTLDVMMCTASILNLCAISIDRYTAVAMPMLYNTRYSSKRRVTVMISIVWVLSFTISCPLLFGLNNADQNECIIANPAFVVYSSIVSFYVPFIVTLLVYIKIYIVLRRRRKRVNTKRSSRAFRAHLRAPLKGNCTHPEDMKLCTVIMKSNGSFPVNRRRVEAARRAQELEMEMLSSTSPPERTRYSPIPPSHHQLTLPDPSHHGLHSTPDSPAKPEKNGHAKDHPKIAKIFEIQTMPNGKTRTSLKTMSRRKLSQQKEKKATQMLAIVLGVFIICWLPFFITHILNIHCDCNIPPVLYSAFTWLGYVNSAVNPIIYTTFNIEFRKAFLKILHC
Chain of Cytochrome P450 1A2 (P05177 whole entry): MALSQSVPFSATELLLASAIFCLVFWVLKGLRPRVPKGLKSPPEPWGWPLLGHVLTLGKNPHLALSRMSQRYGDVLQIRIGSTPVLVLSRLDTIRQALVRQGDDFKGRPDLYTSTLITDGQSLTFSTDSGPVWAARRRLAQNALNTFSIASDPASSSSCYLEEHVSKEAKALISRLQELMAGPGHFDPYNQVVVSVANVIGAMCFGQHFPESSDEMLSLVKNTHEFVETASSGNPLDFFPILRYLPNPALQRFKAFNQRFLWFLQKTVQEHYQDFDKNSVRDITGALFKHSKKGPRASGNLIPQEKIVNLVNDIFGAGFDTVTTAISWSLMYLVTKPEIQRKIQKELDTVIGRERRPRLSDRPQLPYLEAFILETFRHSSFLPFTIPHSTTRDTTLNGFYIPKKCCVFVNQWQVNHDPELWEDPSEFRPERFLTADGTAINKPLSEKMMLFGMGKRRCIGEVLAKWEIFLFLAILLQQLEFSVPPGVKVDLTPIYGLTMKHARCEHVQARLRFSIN
Chain of 5-hydroxytryptamine receptor 2B (Homo sapiens) (P41595 whole entry): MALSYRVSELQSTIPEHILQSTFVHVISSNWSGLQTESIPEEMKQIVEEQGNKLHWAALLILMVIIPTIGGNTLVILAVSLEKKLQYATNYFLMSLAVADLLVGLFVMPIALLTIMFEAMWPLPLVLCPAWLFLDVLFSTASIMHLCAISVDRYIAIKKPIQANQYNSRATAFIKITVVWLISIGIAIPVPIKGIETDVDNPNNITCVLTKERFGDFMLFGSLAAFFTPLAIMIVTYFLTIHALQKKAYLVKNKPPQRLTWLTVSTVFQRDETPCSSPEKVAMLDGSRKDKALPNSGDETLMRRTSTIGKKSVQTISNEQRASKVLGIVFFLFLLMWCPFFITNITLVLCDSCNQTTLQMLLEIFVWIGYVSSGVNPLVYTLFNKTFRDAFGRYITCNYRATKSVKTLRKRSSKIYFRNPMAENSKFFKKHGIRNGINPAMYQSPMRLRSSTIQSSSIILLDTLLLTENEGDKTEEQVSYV
Chain of 5-hydroxytryptamine receptor 2C (Homo sapiens) (P28335 whole entry): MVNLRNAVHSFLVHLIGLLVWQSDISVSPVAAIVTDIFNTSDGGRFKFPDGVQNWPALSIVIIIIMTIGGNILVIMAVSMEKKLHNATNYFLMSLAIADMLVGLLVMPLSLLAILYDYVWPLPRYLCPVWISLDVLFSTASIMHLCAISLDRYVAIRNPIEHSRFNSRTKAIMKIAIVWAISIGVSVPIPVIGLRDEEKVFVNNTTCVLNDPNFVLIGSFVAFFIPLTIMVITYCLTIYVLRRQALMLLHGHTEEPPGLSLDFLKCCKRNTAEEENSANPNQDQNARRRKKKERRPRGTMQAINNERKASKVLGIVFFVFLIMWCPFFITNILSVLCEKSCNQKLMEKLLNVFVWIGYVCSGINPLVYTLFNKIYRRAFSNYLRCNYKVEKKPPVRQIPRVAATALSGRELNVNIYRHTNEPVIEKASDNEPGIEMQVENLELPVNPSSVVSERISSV
Chain of Voltage-gated inwardly rectifying potassium channel KCNH2 (Q12809 whole entry): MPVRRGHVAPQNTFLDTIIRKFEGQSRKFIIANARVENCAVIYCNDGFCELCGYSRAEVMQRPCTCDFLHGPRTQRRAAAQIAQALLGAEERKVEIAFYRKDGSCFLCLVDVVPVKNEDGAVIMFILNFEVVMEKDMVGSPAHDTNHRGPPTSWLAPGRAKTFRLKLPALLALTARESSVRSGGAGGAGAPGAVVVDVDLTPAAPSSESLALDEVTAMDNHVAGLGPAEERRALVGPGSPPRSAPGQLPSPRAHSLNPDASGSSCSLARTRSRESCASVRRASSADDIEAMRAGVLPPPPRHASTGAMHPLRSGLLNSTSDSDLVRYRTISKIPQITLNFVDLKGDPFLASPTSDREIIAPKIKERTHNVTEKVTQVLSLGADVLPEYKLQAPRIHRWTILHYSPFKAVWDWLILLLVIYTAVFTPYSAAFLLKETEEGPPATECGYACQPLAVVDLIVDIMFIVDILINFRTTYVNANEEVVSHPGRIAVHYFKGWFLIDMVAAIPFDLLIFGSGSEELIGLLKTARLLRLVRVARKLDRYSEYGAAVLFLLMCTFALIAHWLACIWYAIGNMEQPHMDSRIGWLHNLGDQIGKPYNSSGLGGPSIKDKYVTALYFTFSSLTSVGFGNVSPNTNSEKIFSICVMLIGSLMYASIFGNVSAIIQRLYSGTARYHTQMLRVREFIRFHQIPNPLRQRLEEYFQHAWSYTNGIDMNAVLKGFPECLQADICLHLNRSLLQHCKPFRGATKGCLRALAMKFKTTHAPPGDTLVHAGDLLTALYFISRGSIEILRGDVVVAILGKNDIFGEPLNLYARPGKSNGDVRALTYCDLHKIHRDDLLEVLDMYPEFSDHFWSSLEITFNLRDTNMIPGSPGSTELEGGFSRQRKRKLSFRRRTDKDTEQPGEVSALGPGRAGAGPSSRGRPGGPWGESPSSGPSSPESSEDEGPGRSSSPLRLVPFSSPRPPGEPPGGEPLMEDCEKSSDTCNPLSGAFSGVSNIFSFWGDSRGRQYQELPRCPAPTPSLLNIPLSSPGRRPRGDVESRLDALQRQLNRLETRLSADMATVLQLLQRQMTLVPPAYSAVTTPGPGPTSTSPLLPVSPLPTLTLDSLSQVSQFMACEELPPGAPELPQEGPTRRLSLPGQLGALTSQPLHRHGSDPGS
Chain of 5-hydroxytryptamine receptor 7 (P34969 whole entry): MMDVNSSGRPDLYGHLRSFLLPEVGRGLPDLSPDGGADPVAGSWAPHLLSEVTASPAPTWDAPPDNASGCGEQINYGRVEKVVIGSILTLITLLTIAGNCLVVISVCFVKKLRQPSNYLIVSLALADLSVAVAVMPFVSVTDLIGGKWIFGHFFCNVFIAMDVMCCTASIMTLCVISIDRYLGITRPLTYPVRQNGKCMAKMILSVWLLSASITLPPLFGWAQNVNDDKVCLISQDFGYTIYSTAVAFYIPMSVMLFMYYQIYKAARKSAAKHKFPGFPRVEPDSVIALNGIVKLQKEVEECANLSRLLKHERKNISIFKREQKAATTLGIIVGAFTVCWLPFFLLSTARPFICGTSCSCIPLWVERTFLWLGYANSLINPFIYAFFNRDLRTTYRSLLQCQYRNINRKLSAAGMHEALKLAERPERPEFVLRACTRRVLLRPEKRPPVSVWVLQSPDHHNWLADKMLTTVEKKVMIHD

SMILES	Ki [1]	Activity [2]	Activity [3]	Ki [4]	IC50 [5]	Ki [6]	Activity [7]	minimal effective dose [7]	inhibition [8]	Activity [9]	inhibition [10]	microsomal CLint at 20 µM [11]	Ratio Ki [12]	solubility [13]	solubility [14]	concentration at 0.5 h [15]	Activity [16]	inhibition [17]	Kp [18]	inhibition [19]	other results
COc1ccc2c(c1)c(C1=CCNCC1)cn2S(=O)(=O)c1cncc2ccccc12	0.15 µM	Active	Non-Toxic	3.32 µM	100 µM	7.83 µM	Dose-dependent effect	1 mg/kg	15%	< 13%	0%	10 µL/min/mg	70	> 5000 µg/mL	> 5000 µg/mL	18.6 ng/g	Non-Toxic	21%	0.1 to 0.6	15%	Ki [20]: 0.003 µM; Activity [21]: Non-Toxic; inhibition [22]: inactive; IC50 [23]: > 100 µM; Activity [24]: Non-Toxic; Kb [25]: 0.0056 µM; IC50 [26]: 26 µM; Ratio Ki [27]: 70; Activity [28]: Non-Toxic; inhibition [29]: 6%; inhibition (INH) [30]: Not Active; Activity [31]: Active; Ki [32]: 3.35 µM
COc1ccc2c(c1)c(C1=CCNCC1)cn2S(=O)(=O)c1ccc2cccnc2c1	0.032 µM	Active	Non-Toxic	0.24 µM	100 µM	6.25 µM	Dose-dependent effect	1 mg/kg	18%	< 13%	11%	18 µL/min/mg	70	> 5000 µg/mL	> 5000 µg/mL	21.9 ng/g	Non-Toxic	18%	0.1 to 0.6	9%	Ki [20]: 0.002 µM; Activity [21]: Non-Toxic; inhibition [22]: inactive; IC50 [23]: > 100 µM; Activity [24]: Non-Toxic; Kb [25]: 0.0044 µM; IC50 [26]: 20 µM; Ratio Ki [27]: 70; Activity [28]: Non-Toxic; inhibition [29]: 4%; inhibition (INH) [30]: Not Active; Activity [31]: Active; Ki [32]: 1 µM
